The test system of data set [1] is Vaccinia virus. In words: Inhibition of Vaccinia virus DNA synthesis in by rapid plate assay. In kind it is functional, organism-based. Particulars: Orthopoxvirus vaccinia.
Data set [2] relates to Vaccinia virus. In words: Antiviral activity against Vaccinia virus WR in BSC1 cells assessed as reduction in plaque formation up to 200 uM after 20 hrs. In kind it is functional, organism-based. As to conditions: Orthopoxvirus vaccinia, BSC-1.
Data set [3] relates to Vaccinia virus. In words: Antiviral activity against Vaccinia virus WR in BSC1 cells assessed as protection from virus-induced lysis of cell monolayer up to 200 uM after 20 hrs. The class given is functional, organism-based. Particulars: Orthopoxvirus vaccinia, BSC-1.
Data set [4] can be described thus: Cytotoxicity against african green monkey BSC1 cells up to 200 uM after 20 to 120 hrs WST-1 based assay. The class given is cell-based. Particulars: chlorocebus aethiops, bsc-1. The essentials: (§1)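 Uninfected BS-C-1 cells in phenol red-free medium, seeded 5000 (20 h), 1000 (3-day) or 200 (5-day) cells/well, exposed next day to compound in two-fold serial dilutions (top 200 µM; 1% DMSO final) at 37°C. WST-1 added 30 min, A450 read. Triplicates; percent cytotoxicity vs DMSO fitted four-parameter sigmoidal for TC50.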

The subject of data set [5] is Vaccinia virus. In words: Antiviral activity against Vaccinia virus WR in BSC1 cells assessed as reduction in plaque formation after 20 hrs. The class given is functional, organism-based. Particulars: Orthopoxvirus vaccinia, BSC-1, 20 h.
The subject of data set [6] is Vaccinia virus. In words: Antiviral activity against Vaccinia virus WR in BSC1 cells assessed as protection from virus-induced lysis of cell monolayer after 20 hrs. In kind it is functional, organism-based. As to conditions: Orthopoxvirus vaccinia, BSC-1, 20 h.
Data set [7] can be described thus: Cytotoxicity against african green monkey BSC1 cells after 20 hrs WST-1 based assay. The class given is cell-based, BSC-1. Particulars: chlorocebus aethiops, read-out: TC50. The method in brief: as §1
For orientation: Tetrazolium assays rely on reduction of a dye to a coloured formazan, in cell work by metabolically active cells.

The nature of data set [8]: Cytotoxicity against african green monkey BSC1 cells after 120 hrs WST-1 based assay. As to conditions: chlorocebus aethiops, read-out: TC50. The class given is cell-based, BSC-1. The essentials: as §1
The nature of data set [9]: Selectivity index, TC50 for african green monkey BSC1 cells after 20 hrs to EC50 for Vaccinia virus WR in BSC1 cells after 20 hrs by cell protection assay. The class given is toxicity, cell-based, BSC-1. Particulars: read-out: Selectivity Index.
The subject of data set [10] is Vaccinia virus. In words: Antiviral activity against Vaccinia virus WR in BSC1 cells assessed as retention of antiviral potency by measuring exogenous double stranded DNA trapping. In kind it is functional, organism-based. As to conditions: Orthopoxvirus vaccinia, BSC-1.
Data set [11] in a line: Cytotoxicity against african green monkey BSC1 cells after 72 hrs WST-1 based assay. In kind it is cell-based, BSC-1. As to conditions: chlorocebus aethiops, read-out: TC50. The essentials:
as §1

Active and inactive are the calls of the source. The calls are words filed in the database; no cut-off is given here.

As to `O=C(NCCCN1CCCC1)c1cc2c(Cl)nc3ccccc3c2s1`, 10 µM corresponded to half-maximal inhibition with Vaccinia virus [1] (IC50). Besides, the outcome with Vaccinia virus [2] and in the data set on Vaccinia virus [3] was inactive. In [4], the Activity result is on record as “Toxic”.

The compound `BrCc1ccc(-c2noc(-c3ccncc3)n2)cc1` had an IC50 in the data set on Vaccinia virus [1] of 1.3 µM. Besides, the outcome with Vaccinia virus [2] and in the data set with Vaccinia virus [3] was inactive. Further, in data set [4], the Activity entry is given as “Toxic”.

`OC(CN1CCNCC1)Cn1c2ccc(Br)cc2c2cc(Br)ccc21` (stereo not given) had an IC50 in the data set with Vaccinia virus [1] of 6.3 µM. The result with Vaccinia virus [2] and in the data set on Vaccinia virus [3] was inactive. Also, in [4], the Activity entry is recorded as “Toxic”.

`CN(C)CC/N=c1\cc(-c2ccccc2)oc2ccc(Cl)cc12`: it took 6.7 µM to reach half-maximal inhibition in the data set with Vaccinia virus [1] (IC50). The result in the data set on Vaccinia virus [2] and in the data set with Vaccinia virus [3] was inactive. For the same compound, the Activity entry in data set [4] is on record as “Toxic”.

As to `Cc1ccc2oc(-c3ccccc3)c/c(=N\CCO)c2c1`, inhibition in the data set with Vaccinia virus [1] was half-maximal at 25 µM (IC50). Moreover, the EC50 with Vaccinia virus [5] came to 40 µM; in the data set on Vaccinia virus [6], 57 µM. For the same compound, the CC50 at 20 h in data set [7] is greater than 200 µM. Also, the CC50 at 120 h in data set [8] is 12 µM. For the same compound, in data set [9], the selectivity ratio at 20 h was greater than 3.5. For the same compound, the outcome in the data set with Vaccinia virus [10] was inactive.

`Cc1cc(NCCN2CCCCC2)c2ccc3ccccc3c2n1` returned an IC50 in the data set on Vaccinia virus [1] of 6 µM. The result in the data set with Vaccinia virus [2] and with Vaccinia virus [3] was inactive. The Activity result in data set [4] is given as “Toxic”.

As to `CC(C)Nc1ccc(Nc2ccnc3cc4ccccc4cc23)cc1`, it took 4.1 µM to reach half-maximal inhibition in the data set with Vaccinia virus [1] (IC50). In addition, the result with Vaccinia virus [2] and with Vaccinia virus [3] was inactive. For the same compound, in [4], the Activity result is “Toxic”.

For `Nc1ccn(C[C@@H](CO)OCP(=O)(O)O)c(=O)n1` [CIDOFOVIR], the EC50 in the data set with Vaccinia virus [5] came out at 50 µM. Also, the CC50 at 20 h in [7] was greater than 500 µM. Also, in data set [11], the CC50 at 72 h is greater than 500 µM. Also, the CC50 at 120 h in [8] worked out at 300 µM. The selectivity ratio at 20 h in [9] was greater than 3.8. Also, in the data set with Vaccinia virus [10], the result was Active.

The compound `CN(C)CCc1cc2c(c3c1ccc1ccccc13)OCO2` gave a half-maximal inhibitory concentration (IC50) in the data set with Vaccinia virus [1] of 5.4 µM. For the same compound, the result in the data set with Vaccinia virus [2] and in the data set on Vaccinia virus [3] was inactive. The Activity entry in data set [4] is on record as “Toxic”.

In the data set with Vaccinia virus [1], `CN(C)c1ccc(-c2cccc(-c3ccc(N(C)C)cc3)[o+]2)cc1` displayed an IC50 of 3 µM. Moreover, the outcome in the data set with Vaccinia virus [2] and in the data set with Vaccinia virus [3] was inactive. The Activity entry in data set [4] was “Toxic”.

`CCS(=O)(=O)N1CCN=C1SCc1ccc(Cl)cc1Cl` returned an IC50 in the data set with Vaccinia virus [1] of 188 µM. For the same compound, the values for the half-maximal effective concentration (EC50) with Vaccinia virus [5] and in the data set with Vaccinia virus [6] were 25 µM and 90 µM, respectively. Further, the CC50 at 20 h in data set [7] stood at 166 µM. Further, the result with Vaccinia virus [10] was Active.

For the compound `N=C1/C(=C/c2coc3ccccc3c2=O)C(=O)N=C2SC=NN12`, the IC50 with Vaccinia virus [1] is 75 µM. Also, the CC50 at 20 h in [7] was greater than 200 µM. The CC50 at 72 h in data set [11] was greater than 200 µM. The CC50 at 120 h in [8] turned out to be 50 µM. Moreover, in data set [9], the selectivity ratio at 20 h was greater than 1. Moreover, the result in the data set with Vaccinia virus [10] was Active.

In the data set on Vaccinia virus [1], `Cc1ccc2nc(Cl)c3cc(C(=O)N(CCN(C)C)Cc4ccco4)sc3c2c1` came in with an IC50 of 10 µM. Besides, the outcome in the data set on Vaccinia virus [2] and in the data set with Vaccinia virus [3] was inactive. In addition, in data set [4], the Activity result is listed as “Toxic”.

The compound `COc1ccc2c(c1)C=C/C(=C\c1sc3ccccc3[n+]1C)N2C.[Cl-]` displayed an IC50 with Vaccinia virus [1] of 4 µM. Further, the outcome in the data set with Vaccinia virus [2] and in the data set with Vaccinia virus [3] was inactive. Moreover, the Activity entry in [4] is “Toxic”.

With `CCC/N=c1\cc(-c2ccccc2)oc2ccc(C)cc12`, the EC50 was 25 µM in the data set on Vaccinia virus [5] and 57 µM in the data set with Vaccinia virus [6]. The CC50 at 20 h in [7] was greater than 200 µM. The CC50 at 120 h in data set [8] stood at 10 µM. Moreover, the result in the data set with Vaccinia virus [10] was inactive.

As for `CC1=CC(C)(C)N=C(Nc2nc(C)c3cc(C)cc(C)c3n2)N1`, the midpoint of inhibition with Vaccinia virus [1], the IC50, lay at 5.3 µM. Moreover, the outcome in the data set on Vaccinia virus [2] and with Vaccinia virus [3] was inactive. The Activity entry in data set [4] is listed as “Toxic”.

Compound `O=C(O)c1ccc(CS(=O)(=O)c2ccccc2)o1` had an IC50 with Vaccinia virus [1] of 7.4 µM. Further, the result with Vaccinia virus [2] and in the data set on Vaccinia virus [3] was inactive. Besides, the Activity entry in [4] is “Toxic”.

`Cc1csc2c(N3CCN(C(=O)NC(C)(C)C)CC3)ncnc12` showed an IC50 in the data set on Vaccinia virus [1] of 12 µM. The EC50 in the data set on Vaccinia virus [5] is 15 µM; in the data set on Vaccinia virus [6], 50 µM. Moreover, the CC50 at 20 h in data set [7] was 157 µM. In addition, the CC50 at 120 h in data set [8] was 40 µM. The selectivity ratio at 20 h in data set [9] is 3.1. In the data set with Vaccinia virus [10], the result was Active.

In turn, `CC1CCCC(C)N1CCNc1nc2ccccc2c2nc(-c3ccccc3)nn12` (stereo not given) yielded an IC50 with Vaccinia virus [1] of 7.3 µM. In addition, the outcome in the data set on Vaccinia virus [2] and in the data set on Vaccinia virus [3] was inactive. Also, the Activity result in data set [4] is “Toxic”.

Take `CCN1CCN(c2ccc(Nc3ccnc4cc5ccccc5cc34)cc2)CC1`: in the data set on Vaccinia virus [1], inhibition was half-maximal at 0.5 µM (IC50). Besides, the result in the data set with Vaccinia virus [2] and in the data set on Vaccinia virus [3] was inactive. In addition, in [4], the Activity entry was “Toxic”.

Turning to `N/N=C1\CCCc2c1[nH]c1ccc(C(=O)NN)cc21`, the values for the EC50 in the data set on Vaccinia virus [5] and in the data set with Vaccinia virus [6] were 100 µM and 193 µM, respectively. The CC50 at 20 h in data set [7] is greater than 200 µM. Besides, in data set [11], the CC50 at 72 h was found to be 35 µM. Moreover, the result with Vaccinia virus [10] was inactive.

Turning to `O=C(O)Cn1c2ccc(Cl)cc2c2nc3ccccc3nc21`, the EC50 in the data set on Vaccinia virus [5] is 50 µM; with Vaccinia virus [6], 100 µM. The CC50 at 20 h in data set [7] was greater than 100 µM. Besides, the CC50 at 72 h in data set [11] was determined as 13 µM. In addition, the CC50 at 120 h in data set [8] was found to be 30 µM. Besides, in the data set with Vaccinia virus [10], the result was Active.

In turn, `COc1ccc2nc(NC(=N)N)nc(C)c2c1` displayed a half-maximal inhibitory concentration (IC50) with Vaccinia virus [1] of 7.4 µM. For the same compound, the outcome with Vaccinia virus [2] and with Vaccinia virus [3] was inactive. Besides, the Activity entry in data set [4] is “Toxic”.

Consider `CC[n+]1cc(/C=C2\SC=CN2C)c(C)c2cc(OC)c3ccccc3c21`, for which, in the data set on Vaccinia virus [1], half-maximal inhibition (IC50) was put at 3.5 µM. Moreover, the result in the data set with Vaccinia virus [2] and in the data set on Vaccinia virus [3] was inactive. For the same compound, in [4], the Activity entry is listed as “Toxic”.

Compound `CCNc1nc(SCc2ccc(Cl)cc2)nc2sc3c(c12)CCN(C)C3` came in with an IC50 in the data set on Vaccinia virus [1] of 129 µM. Further, the EC50 came to 15 µM with Vaccinia virus [5] and 45 µM in the data set with Vaccinia virus [6]. In addition, the CC50 at 20 h in data set [7] is 115 µM. In data set [8], the CC50 at 120 h is 5 µM. In [9], the selectivity ratio at 20 h amounted to 2.6. In addition, the result with Vaccinia virus [10] was Active.

In the data set with Vaccinia virus [1], `CCN(CC)CCCNc1nc2cc(OC)c(OC)cc2c2nc(-c3ccccc3)nn12` came in with a half-inhibitory concentration (IC50) of 5.9 µM. The result in the data set with Vaccinia virus [2] and in the data set with Vaccinia virus [3] was inactive. Moreover, the Activity entry in data set [4] is reported as “Toxic”.

For `CCOC(=O)CCc1c(CC(=O)OCC)c[nH]c1/C=N/O.Cl`, the IC50 with Vaccinia virus [1] was 3.8 µM. Also, the outcome in the data set with Vaccinia virus [2] and in the data set with Vaccinia virus [3] was inactive. Also, the Activity entry in [4] was “Toxic”.

Consider `CCOC(=O)c1cnc2c(C)c(C)ccc2c1NCCCN(C)C`, for which, in the data set with Vaccinia virus [1], the IC50 turned out to be 5 µM. Further, the outcome with Vaccinia virus [2] and in the data set with Vaccinia virus [3] was inactive. Moreover, in data set [4], the Activity result is on record as “Toxic”.

For orientation: IC50 means the concentration that inhibits the measured activity by half. Usually EC50 stands for the midpoint of the concentration-response curve.

The values above are taken from ChEMBL document CHEMBL1140145, “Identification of non-nucleoside DNA synthesis inhibitors of vaccinia virus by high-throughput screening” (J Med Chem, 2008).
